Reference: ChEMBL document CHEMBL4011639, “Discovery of Novel Nucleotide Prodrugs with Improved Potency Against HCV Variants Carrying NS5B S282T Mutation” (J Med Chem, 2017)

Experiments:
Mus musculus [1] = assay: Subacute toxicity in ICR mouse assessed as alteration in basic levels of SGPT at 100 to 1000 mg/kg, administered once a day via oral gavage for 14 days; format: organism-based; conditions: in vivo, 336 h
Outline: (§1)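 ICR mice, 22−25 g, 5 per sex per group, gavaged daily for 14 days at 100, 500 or 1000 mg/kg in 30% PEG400/30% Tween 20/20% corn oil/20% water, with a vehicle control group. Observed daily for body weight change, skin and fur, inflammation and necrosis. Animals anesthetized on day 15; organ weights (liver, kidney) taken. Serum SGOT/SGPT compared with controls.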

[2] = target: Adenosine 5'-monophosphoramidase HINT1 (Homo sapiens, UniProt P49773); assay: Drug metabolism in human HuH7 cells assessed as HINT1-mediated ((2R,3R,4R,5R)-5-(4-butyramido-2-oxopyrimidin-1(2H)-yl)-4-fluoro-3-hydroxy-4-methyltetrahydrofuran-2-yl)methyl dihydrogen phosphate metabolite formation at 50 uM after 48 hrs by LC/MS/MS analysis; format: ADME, cell-based
Chain of Adenosine 5'-monophosphoramidase HINT1 (P49773 whole entry): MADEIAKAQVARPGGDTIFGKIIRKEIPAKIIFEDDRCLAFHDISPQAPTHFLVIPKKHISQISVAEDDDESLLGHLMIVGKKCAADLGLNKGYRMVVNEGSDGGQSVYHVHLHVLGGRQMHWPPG
Outline: (§2)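 Huh-7 cells plated at 0.35 million/mL in DMEM with 10% FBS (about 1 million per well at dosing) and grown 18 h. At each time point cells were washed with cold saline and lysed in methanol with internal standard. Semiquantified by LC/MS/MS MRM as Δ mean peak-area ratio relative to t0.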

Mus musculus [3] = assay: Subacute toxicity in ICR mouse assessed as clinical signs of toxicity at 100 to 1000 mg/kg, administered once a day via oral gavage for 14 days; format: organism-based; conditions: in vivo, 336 h; outline: as §1
[4] = AUC (0 to infinity) in Beagle dog at 150 mg/kg, administered via oral gavage measured up to 24 hrs post dose by LC/MS/MS analysis; format: ADME, organism-based, Canis lupus familiaris; design: dose 150 mg/kg, route oral, time infinity; conditions: in vivo
Outline: (§3)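 Beagle dogs, 3 per sex, given a single oral gavage dose of 150 mg/kg in 20% w/v hydroxypropyl-β-cyclodextrin in water, 2.5 mL/kg. K2EDTA blood taken by venipuncture at 0.5, 0.75, 1, 2, 4, 6, 8, 12 and 24 h. Plasma extracted with ice-cold acetonitrile, then LC/MS/MS in positive MRM mode with zolpidem as internal standard. Noncompartmental analysis; mean ± SD.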

Huh-7 = assay: Cytotoxicity against human HuH7 cells assessed as reduction in cell viability up to 100 uM after 72 hrs by Cell Titer-Fluor Cell assay; format: cell-based; conditions: huh-7, 72 h
Outline: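 Huh7 cells carrying HCV genotype 1b replicon, 8000 per well, in duplicate 3-fold dilution series with 0.5% DMSO final; 72 h at 37 °C, 5% CO2. Viability read by Cell Titer-Fluor fluorescence after 5 min; replicon inhibition read by Bright-Glo luciferase luminescence in the same wells. EC50 and CC50 come from curve fitting.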

Liver carboxylesterase 1 = target: T1, Liver carboxylesterase 1 (Homo sapiens, UniProt P23141); assay: Drug metabolism in human HuH7 cells assessed as carboxylesterase 1-mediated (S)-2-((R)-(((2R,3R,4R,5R)-5-(4-butyramido-2-oxopyrimidin-1(2H)-yl)-4-fluoro-3-hydroxy-4-methyltetrahydrofuran-2-yl)methoxy)(hydroxy)phosphorylamino)propanoic acid metabolite formation at 50 uM after 24 hrs by LC/MS/MS analysis; format: ADME, cell-based; outline: as §2
T1 sequence (P23141 whole entry): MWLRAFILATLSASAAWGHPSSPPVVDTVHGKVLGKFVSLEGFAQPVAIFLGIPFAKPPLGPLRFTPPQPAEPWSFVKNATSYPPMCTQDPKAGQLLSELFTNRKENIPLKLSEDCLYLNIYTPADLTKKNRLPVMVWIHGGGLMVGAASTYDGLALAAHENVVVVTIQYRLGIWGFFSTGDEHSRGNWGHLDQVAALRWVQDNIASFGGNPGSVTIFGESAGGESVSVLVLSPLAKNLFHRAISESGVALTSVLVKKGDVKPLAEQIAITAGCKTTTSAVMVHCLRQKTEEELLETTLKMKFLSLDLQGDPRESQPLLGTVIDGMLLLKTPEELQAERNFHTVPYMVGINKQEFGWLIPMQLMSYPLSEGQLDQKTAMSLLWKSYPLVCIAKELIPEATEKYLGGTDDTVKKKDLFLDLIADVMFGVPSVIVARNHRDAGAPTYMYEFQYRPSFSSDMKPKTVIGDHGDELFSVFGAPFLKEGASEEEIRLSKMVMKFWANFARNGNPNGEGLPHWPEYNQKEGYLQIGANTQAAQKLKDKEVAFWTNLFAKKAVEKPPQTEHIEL

[5] = Drug metabolism in human HuH7 cells assessed as ((2R,3R,4R,5R)-4-fluoro-3-hydroxy-5-(4-hydroxy-2-oxo-3,4-dihydropyrimidin-1(2H)-yl)-4-methyltetrahydrofuran-2-yl)methyl tetrahydrogen triphosphate metabolite formation at 50 uM after 48 hrs by LC/MS/MS analysis; format: ADME, cell-based; conditions: huh-7, 48 h; outline: as §2
Mus musculus [6] = assay: Subacute toxicity in ICR mouse assessed as effect on tubules at 100 to 1000 mg/kg, administered once a day via oral gavage for 14 days by hematoxylin/eosin-staining based microscopic analysis; format: organism-based; conditions: in vivo, 336 h
Outline: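 Same 14-day daily oral gavage design as the subacute study (ICR mice, 5 per sex per group, 100/500/1000 mg/kg or vehicle). Liver and kidney taken after anesthesia on day 15, processed routinely, cut as 5 μm paraffin sections, stained with hematoxylin and eosin and examined microscopically.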

Mus musculus [7] = assay: Subacute toxicity in ICR mouse assessed as weight change in liver at 100 to 1000 mg/kg, administered once a day via oral gavage for 14 days; format: organism-based; conditions: in vivo, 336 h; outline: as §1
[8] = system: Hepatitis C virus subtype 1b; assay: Ratio of EC50 for HCV genotype 1b replicon NS5B S282T mutant to EC50 for wild type HCV genotype 1b replicon NS5B
Outline: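 Huh7 cells carrying wild-type or S282T mutant HCV genotype 1b replicon, 8000 cells per well, exposed to 3-fold compound dilution series (0.5% DMSO final, duplicates) for 72 h at 37 °C, 5% CO2. Replicon activity read by Bright-Glo luciferase luminescence. EC50 averaged from duplicate determinations; ratio taken as S282T EC50 over wild-type EC50.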

[9] = Half life in Beagle dog at 150 mg/kg, administered via oral gavage measured up to 24 hrs post dose by LC/MS/MS analysis; format: ADME, organism-based, Canis lupus familiaris; conditions: in vivo; outline: as §3
Canis familiaris = assay: Toxicity in Beagle dog at 150 mg/kg, administered via oral gavage measured up to 24 hrs post dose; format: organism-based, Canis lupus familiaris; conditions: in vivo
Outline: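 Six Beagle dogs (three male, three female) given one oral gavage dose of 150 mg/kg in 20% w/v hydroxypropyl-β-cyclodextrin in water. Animals watched for clinical symptoms and adverse events while plasma was sampled over 24 h.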

Mus musculus [10] = assay: Acute toxicity in ICR mouse assessed as mortality at 150 to 1800 mg/kg, administered via oral gavage measured once a day over 14 days; format: organism-based; conditions: in vivo, 336 h
Outline: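 ICR mice, 22−25 g, 5 per sex per group. Single oral gavage at 150, 500, 1200 or 1800 mg/kg in vehicle of 30% PEG400/30% Tween 20/20% corn oil/20% water, with a vehicle control. Mortality, morbidity, clinical signs and body weight change recorded once daily for 14 days.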

Mus musculus [11] = assay: Subacute toxicity in ICR mouse assessed as macroscopic pathologic findings at 100 to 1000 mg/kg, administered once a day via oral gavage for 14 days; format: organism-based; conditions: in vivo, 336 h; outline: as §1
Mus musculus [12] = assay: Subacute toxicity in ICR mouse assessed as weight change in kidney at 100 to 1000 mg/kg, administered once a day via oral gavage for 14 days; format: organism-based; conditions: in vivo, 336 h; outline: as §1

In the case of CCCC(=O)Nc1ccn([C@@H]2O[C@H](CO[P@@](=O)(N[C@@H](C)C(=O)OC(C)C)Oc3ccccc3)[C@@H](O)[C@@]2(C)F)c(=O)n1, the Activity (Mus musculus [1]) is reported as “Non-Toxic”, the Drug metabolism [2] is reported as “Metabolite_Notdetected” and the Activity (Mus musculus [3]) is reported as “Non-Toxic”. The AUC(0-inf) [4] was 411 ng·h/mL, the Activity (Huh-7) was “Non-Toxic” and the Drug metabolism (Liver carboxylesterase 1) was “Metabolite_Detected”. The Drug metabolism [5] was “Metabolite_Notdetected”, the Activity (Mus musculus [6]) was “Non-Toxic” and the Activity (Mus musculus [7]) was “Non-Toxic”. For the same compound, the Ratio EC50 [8] was 3.2, the half-life [9] was 852 min and the Activity (Canis familiaris) was “Non-Toxic”. The Activity (Mus musculus [10]) was “Non-Toxic”, the Activity (Mus musculus [11]) was “Non-Toxic” and the Activity (Mus musculus [12]) was “Non-Toxic”.
